Bioassay records deposited in PubChem by The Scripps Research Institute Molecular Screening Center.
TDP2 inh: human TDP2 enzyme inhibitors, primary screen, biochemical, epi absorbance, recombinant enzyme; Tyrosyl-DNA phosphodiesterase 2 (Homo sapiens), O95551; T5PNP hydrolysis, p-nitrophenol absorbance 415 nm; inhibition, % at 12.8 µM; actives 0.34% (n = 370,000);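 active means inhibition above the mean of all tested compounds plus 3 SD, set per campaign, cut at about 25% in these data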
Target sequence (O95551 whole entry, looked up): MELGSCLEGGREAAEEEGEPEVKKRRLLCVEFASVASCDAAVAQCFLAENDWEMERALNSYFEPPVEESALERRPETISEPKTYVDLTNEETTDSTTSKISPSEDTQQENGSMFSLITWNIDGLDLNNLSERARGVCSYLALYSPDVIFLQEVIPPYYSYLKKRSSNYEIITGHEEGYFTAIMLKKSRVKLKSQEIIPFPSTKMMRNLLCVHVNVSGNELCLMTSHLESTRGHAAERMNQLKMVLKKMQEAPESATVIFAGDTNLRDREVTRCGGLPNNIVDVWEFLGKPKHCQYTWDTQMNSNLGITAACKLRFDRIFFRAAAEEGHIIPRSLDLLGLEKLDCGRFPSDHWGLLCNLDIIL
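System – recombinant human TDP2 · Quantity – TDP2 enzyme at 120 nM final · Doses – single concentration, 12.8 µM nominal, with 1% DMSO · Incubation – 2 h at 37 °C · Measured by – epi absorbance of p-nitrophenol freed from T5PNP by hydrolysis · Read-out – % inhibition relative to enzyme-containing and enzyme-free wells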
LEDGF integ inh: blockers of LEDGF/p75-dependent integrase strand transfer – biochemical, TR-FRET, high throughput, primary screen. TR-FRET IN-LEDGF/p75 DNA integration, Eu/Cy5. inhibition, % at 3.7 µM. actives 0.64% (n = 370,000). AID 743269, 2014;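 active means inhibition above the screen-wide mean plus 3 SD, cut at about 13% in these data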;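 further: signal is the Cy5 over europium emission ratio at 671 and 618 nm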
SIAE inh: human SIAE inhibitors, primary screen, biochemical, fluorescence polarization, FP-Rh probe, 1536-well HTS; AID 1053197, 2014; SIAE FP-Rh probe binding; Sialate O-acetylesterase (Homo sapiens), Q9HAT2; actives 0.69% (n = 370,000); inhibition, % at 9.66 µM;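 active means inhibition above a cutoff: mean of compounds within the control limits plus 3 SD of those, cut at about 17% in these data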
TCR CD3 inh: inhibitors of human TCR-CD3 interaction, primary screen, biochemical, fluorescence, TAMRA-labeled TCR probe. actives 0.37% (n = 360,000). T-cell receptor (TCR). inhibition, % at 9.4 µM;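 further: recombinant mutant TCR 2C K166C tagged with TAMRA read by polarization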
HTRA1 inhibitor: HTRA1 serine protease inhibitors, primary screen, biochemical, fluorescence polarization, HTS; recombinant HTRA1, FP-rhodamine activity-based probe; inhibition, % at 5.96 µM; actives 0.5% (n = 340,000); AID 504803, 2011; in the data active means inhibition above about 36%
ABHD4 inh: ABHD4 inhibitors, primary screen, biochemical, fluorescence polarization, mouse. (Lyso)-N-acylphosphatidylethanolamine lipase (Mus musculus), Q8VD66. actives 0.54% (n = 370,000). inhibition, % at 8.92 µM. AID 720543, 2013. purified mABHD4, FP-Rh probe fluorescence polarization;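 active means inhibition exceeding the mean over every tested compound plus 3 SD, cut at about 30% in these data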
Target sequence (Q8VD66 whole entry, looked up): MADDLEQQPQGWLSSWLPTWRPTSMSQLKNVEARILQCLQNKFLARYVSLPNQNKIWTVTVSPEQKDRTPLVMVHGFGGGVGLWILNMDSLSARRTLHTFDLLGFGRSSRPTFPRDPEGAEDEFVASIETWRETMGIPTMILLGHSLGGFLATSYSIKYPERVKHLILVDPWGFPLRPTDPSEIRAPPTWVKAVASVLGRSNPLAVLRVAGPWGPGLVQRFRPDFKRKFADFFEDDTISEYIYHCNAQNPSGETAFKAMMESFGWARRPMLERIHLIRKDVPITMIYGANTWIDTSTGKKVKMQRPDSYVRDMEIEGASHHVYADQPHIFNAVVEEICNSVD
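Test system: mouse ABHD4 enzyme, wild type. Reagent: FP-Rh fluorescent activity-based probe, added after compound pre-incubation. Timing: pre-incubation 45 min, probe exposure 60 min, at 25 °C. Technique: FP readout, ex 525 nm / em 598 nm. Benchmarks: high control S159A mutant with DMSO, low control median of compound wells.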
BSA TAMRA ctr: compounds interfering with TAMRA-BSA probe, counter-screen for TCR-CD3 interaction inhibitor project, biochemical, fluorescence, TAMRA-labeled BSA. inhibition, % at 9.4 µM. AID 652035, 2013. actives 10% (n = 1,200). TAMRA-labeled BSA probe fluorescence counterscreen. shares compounds with TCR CD3 inh; in the data active means inhibition above about 23%
TCR-CD3 conf: TCR-CD3 interaction inhibitors, retest, confirmation, biochemical, fluorescence, TAMRA-labeled TCR probe; shares compounds with TCR CD3 inh; TAMRA-labeled TCR probe fluorescence binding assay; actives 48% (n = 1,200); inhibition, % at 9.4 µM
A number is an active result. The list is not random: actives were taken first. Their share in the collection is about 2.2%. Unless noted, no stated cut-off is given here; in the data, active means inhibition above about 19%; inactive means the rest.

How did COc1ccc(C(=O)NC(=S)NNC(=O)c2cccnc2)cc1 do in these assays?
TDP2 inh: inactive; LEDGF integ inh: inactive; SIAE inh: inactive; TCR CD3 inh: 24.5; HTRA1 inhibitor: inactive; ABHD4 inh: inactive; BSA TAMRA ctr: inactive; TCR-CD3 conf: inactive

What do the screens show for `COc1cc(/C=N/NC(=O)c2cc(O)cc(O)c2)ccc1OC(=O)c1ccccc1`?
TDP2 inh: inactive; LEDGF integ inh: inactive; SIAE inh: inactive; TCR CD3 inh: 20.5; HTRA1 inhibitor: inactive; ABHD4 inh: inactive; BSA TAMRA ctr: inactive; TCR-CD3 conf: 25.9

Results for CSc1nnc(C)c(/C=C/Nc2ccc(C)cc2)n1 ?
TDP2 inh: inactive; LEDGF integ inh: inactive; SIAE inh: inactive; TCR CD3 inh: inactive; HTRA1 inhibitor: inactive; ABHD4 inh: inactive

Results for COc1ccc(S(=O)(=O)Nc2cccc3ccc(O)cc23)cc1 ?
TDP2 inh: inactive; LEDGF integ inh: inactive; SIAE inh: inactive; TCR CD3 inh: inactive; HTRA1 inhibitor: inactive; ABHD4 inh: inactive

How did COc1cc([N+](=O)[O-])cc(/C=N/NC(=O)c2cc(-c3ccccc3)nc3ccccc23)c1O do in these assays?
TDP2 inh: inactive; LEDGF integ inh: inactive; SIAE inh: inactive; TCR CD3 inh: 24.3; HTRA1 inhibitor: inactive; ABHD4 inh: inactive; BSA TAMRA ctr: inactive; TCR-CD3 conf: inactive

What do the screens show for `CN1Cc2c(N3CCOCC3)nc3sc(C(=O)c4ccc(Br)cc4)c(N)c3c2CC1(C)C`?
TDP2 inh: inactive; LEDGF integ inh: inactive; SIAE inh: inactive; TCR CD3 inh: inactive; ABHD4 inh: inactive

Results for COC(=O)C[C@H]1CC[C@@H]2[C@@H](COc3ccc(NC(=O)C4CCCCC4)cc3C(=O)N2C)O1 ?
TDP2 inh: inactive; LEDGF integ inh: inactive; SIAE inh: inactive; ABHD4 inh: inactive

How did c1ccc(-c2ccc(OCCOCCn3cncn3)cc2)cc1 do in these assays?
TDP2 inh: inactive; LEDGF integ inh: inactive; SIAE inh: inactive; TCR CD3 inh: inactive; HTRA1 inhibitor: inactive; ABHD4 inh: inactive

Results for O=C(NC(=S)NNC(=O)c1ccccc1F)c1cccnc1 ?
TDP2 inh: inactive; LEDGF integ inh: inactive; SIAE inh: inactive; TCR CD3 inh: inactive; ABHD4 inh: inactive

What do the screens show for `CCCc1nnc(NC(=O)CS(=O)(=O)c2ccccc2)s1`?
TDP2 inh: inactive; LEDGF integ inh: inactive; SIAE inh: inactive; TCR CD3 inh: 30; HTRA1 inhibitor: inactive; ABHD4 inh: inactive; BSA TAMRA ctr: inactive; TCR-CD3 conf: inactive

How did O=C(/C=C/c1ccccc1)Nc1cccc(C(=O)NCCCCc2ccccc2)c1 do in these assays?
TDP2 inh: inactive; LEDGF integ inh: inactive; SIAE inh: inactive; TCR CD3 inh: 44; HTRA1 inhibitor: inactive; ABHD4 inh: inactive; BSA TAMRA ctr: inactive; TCR-CD3 conf: inactive

How did C/C(=N\NC(=O)c1ccc(CN2CCc3ccccc3C2)cc1)c1ccccc1O do in these assays?
TDP2 inh: inactive; LEDGF integ inh: inactive; SIAE inh: inactive; TCR CD3 inh: 25; HTRA1 inhibitor: inactive; ABHD4 inh: inactive; BSA TAMRA ctr: inactive; TCR-CD3 conf: inactive

Results for O=C(NNC(=O)C1CCN(S(=O)(=O)c2ccc(Cl)cc2)CC1)c1ccccc1O ?
TDP2 inh: inactive; LEDGF integ inh: inactive; SIAE inh: inactive; TCR CD3 inh: 34.0; HTRA1 inhibitor: inactive; ABHD4 inh: inactive; BSA TAMRA ctr: inactive; TCR-CD3 conf: 31.2

How did CC(C)(C)N(NC(=O)Nc1ccccc1)C(=O)c1ccccc1 do in these assays?
TDP2 inh: inactive; LEDGF integ inh: inactive; SIAE inh: inactive; TCR CD3 inh: inactive; HTRA1 inhibitor: inactive; ABHD4 inh: inactive

How did Cc1ccccc1C(=O)NNC(=S)NC(=O)c1cccnc1 do in these assays?
TDP2 inh: inactive; LEDGF integ inh: inactive; SIAE inh: inactive; TCR CD3 inh: 25.8; HTRA1 inhibitor: inactive; ABHD4 inh: inactive; BSA TAMRA ctr: inactive; TCR-CD3 conf: 20.0

What do the screens show for `O=C1COc2ccc(C(=O)COC(=O)/C=C/c3ccc(Br)o3)cc2N1`?
TDP2 inh: inactive; LEDGF integ inh: 24; SIAE inh: inactive; TCR CD3 inh: 22; HTRA1 inhibitor: inactive; ABHD4 inh: inactive; BSA TAMRA ctr: inactive; TCR-CD3 conf: 21

How did Cc1ccc2c(CC(=O)NNC(=O)c3ccccc3O)coc2c1 do in these assays?
TDP2 inh: inactive; LEDGF integ inh: inactive; SIAE inh: inactive; TCR CD3 inh: 20; HTRA1 inhibitor: inactive; ABHD4 inh: inactive; BSA TAMRA ctr: inactive; TCR-CD3 conf: 21

Results for C=CCn1c(Cc2cccs2)nnc1SCC(=O)Nc1ccc(OCc2ccccc2)cc1 ?
TDP2 inh: inactive; LEDGF integ inh: inactive; SIAE inh: inactive; ABHD4 inh: inactive

How did CN(C(=O)c1cc(C(=O)N(C)c2ccccc2)cc([N+](=O)[O-])c1)c1ccccc1 do in these assays?
TDP2 inh: inactive; LEDGF integ inh: inactive; SIAE inh: inactive; TCR CD3 inh: inactive; HTRA1 inhibitor: inactive; ABHD4 inh: inactive

What do the screens show for `CN(N=Cc1ccccc1O)c1ccc2ccccc2n1`?
TDP2 inh: inactive; LEDGF integ inh: inactive; SIAE inh: inactive; TCR CD3 inh: 20.1; HTRA1 inhibitor: inactive; ABHD4 inh: inactive; BSA TAMRA ctr: inactive; TCR-CD3 conf: inactive

What do the screens show for `O=C(CC1CCCC1)NNC(=O)c1ccccc1O`?
TDP2 inh: inactive; LEDGF integ inh: inactive; SIAE inh: inactive; TCR CD3 inh: 29; HTRA1 inhibitor: inactive; ABHD4 inh: inactive; BSA TAMRA ctr: inactive; TCR-CD3 conf: 23

How did CN(C)c1ccc(CNC(=O)CCc2ccc(S(=O)(=O)N3CCCCCC3)cc2)cc1 do in these assays?
TDP2 inh: inactive; LEDGF integ inh: inactive; SIAE inh: inactive; TCR CD3 inh: inactive; HTRA1 inhibitor: inactive; ABHD4 inh: inactive
